Compound activity as filed in PubChem BioAssay.
GASC1 inh = blocks human GASC-1 (KDM4C) demethylase activity; 0.15% of 96,000 active; GST-KDM4C 2-372, H3K9me3 peptide, LANCE TR-FRET; inhibition, % at 12.5 µM; AID 720574; Q9H3R0;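 active = mean replicate inhibition above about 25%, with at least 55% of replicates also reaching it, limit read from the data, passing the limit was not always enough; inconclusive = only one of those two conditions met; inactive = neither condition met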
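System – N-terminal GST-fused human GASC-1 (KDM4C) fragment, residues 2-372 · Input – enzyme final amount 10 nM · Technique – LANCE TR-FRET, Eu antibody, ULight-streptavidin, EDTA, ex 340 nm, em 618/671 nm · Medium – HEPES buffer, pH 7.5, plus ascorbate · Incubation – enzyme reaction 30 min, then detection 60 min, both room temperature · Reagent – H3K9me3 peptide with Fe(II)/2OG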
IDH1 mut inh = blocks human IDH1 R132H reductase activity; 0.18% of 70,000 active; diaphorase/resazurin fluorescence, 60 min; inhibition, % at 10 µM; AID 624101; O75874; in the data active = inhibition above about 34%; inconclusive = no clear call, values can overlap the other calls; inactive = below about 11%;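 note: 0% = DMSO and 100% = no enzyme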
Target sequence (O75874 whole entry R132H): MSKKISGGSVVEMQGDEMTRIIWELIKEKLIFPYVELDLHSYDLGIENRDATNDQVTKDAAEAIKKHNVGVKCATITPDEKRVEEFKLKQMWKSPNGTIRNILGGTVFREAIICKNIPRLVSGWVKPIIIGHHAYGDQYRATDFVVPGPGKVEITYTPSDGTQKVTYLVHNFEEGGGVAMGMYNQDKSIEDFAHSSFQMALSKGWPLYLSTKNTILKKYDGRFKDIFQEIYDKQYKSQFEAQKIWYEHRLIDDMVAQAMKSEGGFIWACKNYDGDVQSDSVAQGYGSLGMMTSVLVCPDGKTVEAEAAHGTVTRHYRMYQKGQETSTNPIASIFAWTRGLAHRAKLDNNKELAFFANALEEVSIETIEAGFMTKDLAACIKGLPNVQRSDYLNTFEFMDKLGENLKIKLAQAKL
T cruzi growth-1 = blocks T. cruzi growth in NIH3T3 culture; T. cruzi beta-gal in NIH3T3, GalScreen luminescence, 90 h; inhibition, % at 8.34 µM; 5.9% of 77,000 active; AID 624255;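 active = mean inhibition above about 93%, with at least 55% of replicates each passing it, limit read from the data, passing the limit was not always enough; inconclusive = only one of those two conditions holds; inactive = neither condition holds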
Pf Dd2 inh = P. falciparum Dd2 growth inhibition. SYBR Green, 72 h; hits give low values. activity change, % at 10 µM. 2.3% of 94,000 active. AID 1159554; in the data active = activity change below about -80%; inconclusive = no clear call, values can overlap the other calls
T cruzi growth-2 = inhibitors of T. cruzi proliferation. shares compounds with T cruzi growth-1. T. cruzi beta-gal in NIH3T3, GalScreen luminescence, 90 h. inhibition, % at 8.35 µM. 72% of 5,600 active. AID 651739;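 active = mean replicate inhibition above about 95% and at least 55% of replicates individually reaching it, limit read from the data; inconclusive = only one of the two criteria is met; inactive = neither criterion is met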
T cruzi growth-3 = inhibitors of T. cruzi proliferation | shares compounds with T cruzi growth-1 | T. cruzi beta-gal in NIH3T3, GalScreen luminescence, 90 h | inhibition, % at 2.09 µM | 21% of 5,600 active | AID 651740;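 active = mean inhibition above about 95%, with at least 55% of replicates also reaching it, limit read from the data; inconclusive = meets just one of the two conditions; inactive = meets neither condition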;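 note: plate controls were neutral control median for no effect and positive control median for full effect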
3T3 cytotox = NIH/3T3 (mouse) viability loss; NIH/3T3 viability, CellTiter-Glo ATP luminescence, 90 h; shares compounds with T cruzi growth-1; cytotoxicity (signal decrease), % at 8.35 µM; AID 651742; 14% of 5,600 active;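 active = mean signal decrease across replicates above about 35% based on untreated-well scatter, with enough replicates individually passing, limit read from the data; inconclusive = no rule stated though some were filed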;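 note: 0% = median of neutral control wells and 100% = median of positive control wells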
3T3 cytotox 2 = NIH/3T3 (mouse) viability loss | shares compounds with T cruzi growth-1 | 56% of 5,600 active | NIH/3T3 viability, CellTiter-Glo ATP luminescence, 90 h | inhibition, % at 24.9 µM;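 active = mean loss of cell viability signal at or above a set limit, and enough replicates individually reaching it; inconclusive = meets only the mean limit or only the replicate share; inactive = meets neither condition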;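 note: 0% = median of neutral control wells and 100% = median of positive control wells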
Numbers without * were called inactive; ? = inconclusive; · = no result given. Most compounds without a hit are left out; they make up all but 5.8% or so of the library.

SMILES | GASC1 inh | IDH1 mut inh | T cruzi growth-1 | Pf Dd2 inh | T cruzi growth-2 | T cruzi growth-3 | 3T3 cytotox | 3T3 cytotox 2
COCC#Cc1ccc2c(c1)O[C@@H](CN(C)Cc1ccccc1)[C@H](C)CN([C@H](C)CO)S2(=O)=O | -3.7 | -1.2 | 108.5* | -70.1 | 92.9 | 44.6 | 53.2* | 105.5*
O=C(C1CC1)N1CCCCN2[C@@H](CO)[C@H](c3ccc(C#CC4(O)CCCC4)cc3)[C@@H]2C1 | · | · | 77.1 | 20.1 | · | · | · | ·
O=C(Nc1ccc(F)cc1)N1CCCCN2[C@H](CO)[C@H](c3ccc(-c4ccccc4F)cc3)[C@H]2C1 | · | · | 54.4 | -16.8 | · | · | · | ·
C[C@@H]1CN([C@@H](C)CO)C(=O)c2ccccc2-c2ccccc2CO[C@@H]1CN(C)C(=O)Nc1ccc2c(c1)OCO2 | 1.8 | 1.7 | -13.1 | -24.4 | · | · | · | ·
CO[C@H]1CN(C)C(=O)c2cc(NC(=O)NC3CCCCC3)ccc2OC[C@H](C)N(CCc2ccccc2)C[C@@H]1C | 2.0 | 0.9 | 86.0 | -33.8 | · | · | · | ·
O=C(c1cccc(F)c1)N1CCCCN2[C@H](CO)[C@H](c3ccc(C#CC4(O)CCCC4)cc3)[C@@H]2C1 | -0.5 | · | ? | 3.5 | 108.8* | 75.6 | 25.2 | 10.7
COc1ccc(-c2ccc3c(c2)[C@@H]2[C@@H](CCN2C(=O)c2ccncc2)[C@H](CO)N3C)cc1 | 1.1 | · | ? | -8.8 | 108.4* | 41.6 | -2.1 | 10.1
COc1ccc(NC(=O)Nc2cccc3c2O[C@H](CN(C)C(=O)Nc2ccc4c(c2)OCO4)[C@@H](C)CN([C@@H](C)CO)C3=O)cc1 | 3.8 | · | 32.3 | -11.1 | · | · | · | ·
C[C@H](CO)N1C[C@H](C)[C@H](CN(C)S(=O)(=O)c2cccs2)OCCCC[C@H](C)Oc2ccc(NC(=O)Nc3cccc4ccccc34)cc2C1=O | -0.4 | · | 71.5 | 2.9 | · | · | · | ·
COc1cccc(-c2ccc([C@H]3[C@H](C#N)N(C(=O)Cc4ccncc4)[C@H]3CO)cc2)c1 | 0.3 | · | ? | ? | 101.8* | 58.5 | 12.7 | 52.2*
O=C(Cn1cnc2scc(-c3cccc([N+](=O)[O-])c3)c2c1=O)Nc1ccc(F)c(Cl)c1 | · | 0.4 | · | · | · | · | · | ·
CCc1cccc(C)c1NC(=O)CN(C)S(=O)(=O)c1ccccc1 | · | -0.5 | · | · | · | · | · | ·
C[C@@H]1CCCCO[C@H](CN(C)C(=O)Nc2ccc(C(F)(F)F)cc2)[C@H](C)CN([C@H](C)CO)C(=O)c2cc(NC(=O)c3ccncc3)ccc2O1 | -0.6 | · | 103.4* | -43.5 | 113.5* | 50.3 | -6.9 | 42.0*
C[C@@H]1CCCCO[C@H](CN(C)Cc2ccc(C(F)(F)F)cc2)[C@@H](C)CN([C@H](C)CO)C(=O)c2cc(NS(=O)(=O)c3ccccc3)ccc2O1 | 1.9 | 4.6 | ? | -1.0 | 97.3* | -6.8 | 14.6 | 49.6*
C[C@@H]1CN([C@H](C)CO)C(=O)c2cc(NC(=O)Nc3ccc(F)cc3)ccc2O[C@@H](C)CCCCO[C@@H]1CN(C)S(=O)(=O)c1ccccc1 | 16.8 | 10.0 | 102.5* | -82.3* | 83.5 | -13.2 | -13.4 | -3.4
O=C(C[C@H]1CC[C@@H]2[C@H](COC[C@H](O)CN2C(=O)Nc2ccc(Cl)c(Cl)c2)O1)NCc1ccc(F)cc1 | 2.8 | · | 38.6 | 1.9 | · | · | · | ·
COc1cccc(S(=O)(=O)N(C)C[C@H]2Oc3ncc(C#CC(C)C)cc3C(=O)N([C@H](C)CO)C[C@H]2C)c1 | 0.9 | · | 73.8 | -19.9 | · | · | · | ·
COc1ccc(S(=O)(=O)N(C)C[C@@H]2Oc3cc(-c4ccccc4OC)ccc3S(=O)(=O)N([C@@H](C)CO)C[C@H]2C)cc1 | 0.1 | · | 124.8* | ? | 105.6* | 86.8 | ? | 51.1*
Cc1noc(C)c1S(=O)(=O)Nc1cccc2c1O[C@H](CN(C)Cc1ccc(-c3ccccc3)cc1)[C@H](C)CN([C@H](C)CO)C2=O | 0.4 | 10.5 | 108.1* | -48.1 | 53.6 | 29.1 | -13.7 | 2.4
CC(C)NC(=O)Nc1ccc2c(c1)C(=O)N([C@@H](C)CO)C[C@@H](C)[C@H](CN(C)C(=O)CCCN(C)C)OCCCC[C@@H](C)O2 | 1.8 | 2.3 | 41.3 | 20.7 | · | · | · | ·
COc1ccc(S(=O)(=O)N2C[C@H](O)COC[C@@H]3O[C@@H](CC(=O)NCc4ccc(Cl)c(Cl)c4)CC[C@H]32)cc1 | -0.6 | · | 109.1* | -12.4 | 100.9* | -36.1 | -1.7 | 61.6*
